NF-kB neuron act: NF-kB expression increase, human neuronal cells | 1.6% of 190,000 active | fold change at 12.5 µM | NF-kB reporter expression; hits give high values | AID 1239; in the data active = fold change above about 3.3
Rad51 HR inh: Rad51 (human) homologous recombination inhibition; Q06609; hRad51 DNA strand exchange, fluorescence dequenching; inhibition, % at 10 µM; 0.085% of 200,000 active; AID 1385;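 active = inhibition above 40% at the single screening dose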;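 note: 0% = DMSO control wells and 100% = blanks with heterologous ssDNA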
Target sequence (Q06609 whole entry, looked up): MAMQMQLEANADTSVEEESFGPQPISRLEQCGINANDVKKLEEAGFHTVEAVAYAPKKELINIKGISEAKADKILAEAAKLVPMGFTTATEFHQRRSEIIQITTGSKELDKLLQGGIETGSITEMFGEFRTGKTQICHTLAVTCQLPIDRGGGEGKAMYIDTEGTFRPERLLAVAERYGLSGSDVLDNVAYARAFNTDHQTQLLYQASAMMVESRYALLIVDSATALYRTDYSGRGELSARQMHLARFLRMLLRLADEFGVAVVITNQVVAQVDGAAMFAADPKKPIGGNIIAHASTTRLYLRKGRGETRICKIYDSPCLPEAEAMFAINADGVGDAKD
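Material: human Rad51–ssDNA filaments; Probe or stimulus: labelled 47-mer dsDNA for strand exchange; Doses: single 10 µM dose; Incubation: 37 °C 15-min filament assembly, 30-min compound preincubation, 15-min exchange; Technique: FRET fluorescence dequenching, excitation 485 nm, emission 520 nm; Measure: Fluorescence-based percent inhibition, control- and blank-normalised; Benchmarks: plate control and blank wells.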
FLuc inh counter: Photinus pyralis luciferase inhibition counter-screen; P08659; inhibition, % at 10 µM; ATPLite firefly luciferase biochemical luminescence, 10 min; 1.5% of 200,000 active; AID 1006;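 active = inhibition above about 50% when tested at 10 µM, limit read from the data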
FLuc act counter: firefly luciferase counter-screen for stimulation assays. P08659. ATPlite luciferase biochemical, luminescence, 10 min; 0 = ATP-free wells, 1 = DMSO control. activation factor at 10 µM. 200,000 tested, under 10 active. AID 1027;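 active = luciferase activation factor, scaled between plate controls, of at least 2 with compound at 10 µM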
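assay system = Luciferase/luciferin detection reagent, cell-free biochemical luciferase assay | also added = ATP substrate | times = 10 min post-reagent at room temperature | measured by = luminescence from luciferase reaction | measure = luciferase activation, seen as luminescence increase over controls | benchmarks = low control with PBS replacing ATP, high control enzyme plus ATP without compound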
STAT1 activator: STAT1 signaling activation | NIH 3T3 STAT1-luciferase reporter, IFN-gamma, luminescence; 100% = IFN-gamma alone, no compound | activation (% of control), % at 5.5 µM | AID 932 | 2.6% of 200,000 active;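 active = activation above the screen-wide mean activation plus 3 SD, cut at about 130% in these data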;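 note: raw ratio to IFN-gamma control signal so 100% means no change and 0% no light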
APP 5'UTR act: APP 5'UTR luciferase reporter activation | AID 1276 | SH-SY5Y APP 5'UTR luciferase reporter, luminescence; zero percent = DMSO vehicle wells | activation, % at 2 µM | 1% of 190,000 active;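 active = activation above a set limit, based on mean plus 3 SD of controls, cut at about 140% in these data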
* = called active by the depositor; nt = no result shown. Most compounds without a hit are left out; they make up all but 3.9% or so of the library.

SMILES	NF-kB neuron act	Rad51 HR inh	FLuc inh counter	FLuc act counter	STAT1 activator	APP 5'UTR act
Cc1ccccc1CN1CCSc2sccc2C1=O	0.9	8	-7	1.1	99	31
CNC(=S)N(Cc1ccc(Cl)cc1)Cc1cccs1	nt	-1	nt	nt	nt	nt
O=C(NCc1cccs1)c1cc(-c2cccs2)on1	2.3	2	2	1	138*	76
CCCCNC(=O)COC(=O)c1c2c(nc3ccccc13)/C(=C/c1cccs1)CC2	0.7	-36	25	0.8	76	60
Cc1ccc(NC(=O)CSc2n[nH]c(-c3ccncc3)n2)cc1	1.2	2	-1	1	100	7
CCOc1ccc(C(C)=O)cc1COC(=O)c1cccnc1SC	1.4	7	-6	1.1	88	-7
O=C(Nc1ccc(-c2nnc(-c3ccccc3)o2)cc1)C(F)(F)F	1.9	nt	-1	1	114	21
COc1ccccc1C1CC(c2cccs2)=Nc2ccccc2S1 (stereo not drawn)	1.8	-6	-5	1.1	112	146*
C[C@@H]1CC[C@]2(O[C@H](CCO)C[C@H](O)[C@H]2O)O1	nt	-3	nt	nt	nt	nt
CCOC(=O)Cc1ccc(NCc2ccc(Cl)cc2)cc1	1.4	9	1	1	102	-6
CNC(=S)Nc1ccc(-c2nc3ccc(C)cc3s2)cc1	nt	nt	49	0.5	95	172*
C/C(=N\NC(=O)c1ccccc1O)c1ccc(Br)s1	2.2	0	79*	0.2	100	24
N#C/C(=C\c1ccc(OCc2ccc(C(=O)O)cc2)cc1)C(=O)N1CCOCC1	7*	3	-1	1	38	-56
CCC(=O)N(Cc1cc(=O)[nH]c2ccccc12)c1ccc(C)cc1	nt	11	nt	nt	nt	nt
N#CCCn1ccc(NC(=O)c2ccc(Cl)cc2)n1	1.3	-2	4	1	105	10
O=C(CCCN1C(=O)/C(=C/c2cccc(Br)c2)SC1=S)Nc1cccnc1	3.4*	nt	-9	1.1	92	-3
CN(C)c1ccc(/C=C2/SC(=O)N(CCN=C3NS(=O)(=O)c4ccccc43)C2=O)cc1	1.4	-6	4	1	133*	35
CCn1nnnc1SCC(=O)NC1Cc2ccccc2C1	nt	-4	nt	nt	nt	nt
C=COC(=O)c1sc2nc(C)cc(C)c2c1N	nt	-5	nt	nt	nt	nt
Cc1ccc(NC(=O)/C=C/c2cccs2)c([N+](=O)[O-])c1	7*	3	32	0.7	146*	173*
CCOC(=O)Cn1c(=O)c2c(nc(N3CCCCC3)n2Cc2ccccc2)n(C)c1=O	0.91	44*	-4	1	104	3
C=CS(=O)(=O)c1sc(Cl)c(N2CCOCC2)c1[N+](=O)[O-]	1.1	7	0	1	129*	-31
c1ccc(OCc2nc3ccccc3s2)cc1	4.3*	2	42	0.6	141*	126
O=C(OCc1nc2ccccc2s1)c1ccc(Br)o1	1.3	-16	1	1	107	22
CCOC(=O)c1cc(-c2ccccc2)sc1N	2.4	nt	-2	1	135*	28
SMILES	NF-kB neuron act	Rad51 HR inh	FLuc inh counter	FLuc act counter	STAT1 activator	APP 5'UTR act
O=C(O)c1cccc(NC(=O)c2cn(-c3ccccc3)nc2-c2cc3ccccc3o2)c1	1.1	-4	13	0.9	101	7
CCN(CC)c1ccc(/C=N/N2CCOCC2)c(O)c1	2.8	6	18	0.8	142*	55
O=C1c2ccccc2C(=O)N1CCN1CCc2ccccc21	1.2	0	9	0.9	132*	23
COc1ccc(C(=O)Nc2nc3ccccc3[nH]2)cc1OC	2.4	5	29	0.7	129*	92
O=C(O)/C=C/S(=O)(=O)c1ccc2ccccc2c1	nt	17	nt	nt	nt	nt
Cc1ccccc1N(CC(=O)Nc1ccc(S(=O)(=O)N2CCOCC2)cc1)S(C)(=O)=O	1	nt	-11	1.1	105	-14
NS(=O)(=O)c1cccc(NS(=O)(=O)c2cccc(C(F)(F)F)c2)c1	nt	-7	nt	nt	nt	nt
Cc1ccc2c(c1)C1CN(C)CCC1N2Sc1ccccc1[N+](=O)[O-] (stereo not drawn)	nt	-5	nt	nt	nt	nt
O=C(Cc1ccc(Cl)cc1)Nc1ccc(SC(F)F)cc1	0.82	-4	-5	1.1	111	5
CSc1ncccc1C(=O)OCc1ccc(C#N)cc1	1.1	7	-4	1	106	12
COc1cc(C)c(Cl)cc1S(=O)(=O)NCc1ccncc1	0.86	nt	2	1	83	-14
COc1cccc(CN2CCC(C(=O)N3CCC(C)CC3)CC2)c1	1.1	-52	0	1	106	15
Cc1cc(C)cc(NC(=O)COC(=O)c2n[nH]c3ccccc23)c1	1.7	5	-2	1	108	25
CC(=O)c1cnc2c(-c3ccccc3)c(C(F)(F)F)nn2c1C	1.2	-49	-9	1.1	109	5
CN(CC(=O)Nc1ccc(N2CCOCC2)cc1)Cc1cc(=O)n2ccsc2n1	1.1	15	-3	1	87	24
COc1cccc(Nc2c3c(nc4c(-c5ccccc5)c(C)nn24)CCC3)c1	0.74	-6	-8	1.1	94	4
CC(C)CCNC(=O)c1onc(CSc2ccccc2)c1C(=O)NCCC(C)C	nt	2	nt	nt	nt	nt
O=C(N/N=C/C1CC=CCC1)c1ccc(Cl)cc1O (stereo not drawn)	1.4	3	55*	0.4	91	18
COc1cc(/C=C(\C#N)C(=O)N2CCOCC2)ccc1OCc1ccccc1	1.1	-7	-3	1	110	37
O=C1/C(=C/N(C(=O)c2ccco2)c2ccc(Br)cc2)Sc2ccccc21	2.3	-55	83*	0.2	126	38
CCc1ccc2nc3n[nH]c(N)c3cc2c1	2	3	70*	0.3	118	104
O=C(Nc1ccon1)c1cc2c(s1)CCCCCC2	3	-7	19	0.8	141*	124
COCCn1c(=O)[nH]c2cc(C(=O)NCCN3CCN(c4ccc(OC)cc4)CC3)ccc2c1=O	0.76	3	0	1	102	9
COc1ccc(O)c(/C=N/n2c(-c3ccco3)csc2=Nc2cccnc2)c1	0.96	nt	-3	1	104	1
O=C(COC(=O)c1cccs1)c1ccc2c(c1)OCCO2	3.1	nt	95*	0	96	134
SMILES	NF-kB neuron act	Rad51 HR inh	FLuc inh counter	FLuc act counter	STAT1 activator	APP 5'UTR act
COc1cccc(CNc2cccc3cccnc23)c1O	0.44	-5	6	0.9	92	19
COC(=O)C(C)Sc1ncnc2c1nnn2-c1ccc(F)cc1 (stereo not drawn)	1.5	9	38	0.6	137*	14
COc1ccc(-c2[nH]n(-c3ccc([N+](=O)[O-])cc3)c(=O)c2C=NCCN2CCNCC2)cc1	1	17	-4	1	95	-14
Cc1ccc(CNc2nc3ccccc3s2)s1	4.2*	-9	90*	0.1	53	182*
Cn1nnnc1SCC(=O)Nc1nc2c(s1)CCCC2	4*	-6	-3	1	143*	111
N#Cc1cnc2sc3ccccc3n2c1=N	3.2	5	-3	1	130*	-7
